According to ChEMBL document CHEMBL4311979, “Structural isomers of cinnamic hydroxamic acids block HCV replication via different mechanisms” (Eur J Med Chem, 2019):

Columns and labels:
[1] = target: T1, Histone deacetylase 1/2/3 (Homo sapiens) (UniProt Q13547+O15379+Q92769); experiment: Inhibition of HDAC1/2/3 in human HuH7-luc/neo cells assessed as ratio of H3K9/14ac content to the content of unmodified histone H3 at 0.3 uM incubated for 24 hrs by Western blot analysis relative to control; format: cell-based
In short: (§1)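 Huh7-luc/neo cells were dosed after 24 h at 40-50% monolayer and exposed to compound for 24 h at 37 °C in 5% CO2. For α-tubulin and SMC3, cells were PBS-washed and lysed. Histone H3 was acid-extracted: TEB buffer with 0.5% Triton X-100, then 0.2 M HCl overnight at 4 °C, then neutralized. Western blots were blocked in 5% milk/PBST with overnight primary antibody at 4 °C. Values are acetylated/total normalized ratios versus control.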

[2] = Cytotoxicity against human HuH7 cells assessed as reduction in cell viability incubated for 3 days by MTT assay; format: cell-based, Huh-7
In short: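 Huh7 cells were reseeded and dosed over a range of concentrations after 24 h (30-40% monolayer). Incubation was three days at 37 °C in 5% CO2, and viability was read by MTT. CC50 is the mean and standard deviation of at least six independent experiments.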

[3] = target: T2, Protein deacetylase HDAC6 (Homo sapiens) (UniProt Q9UBN7); experiment: Inhibition of HDAC6 in human HuH7-luc/neo cells assessed as ratio of alphaTubK40ac content to the content of unmodified alpha-tubulin at 1 uM incubated for 24 hrs by Western blot analysis relative to control; format: cell-based; in short: as §1
T2 sequence (whole entry): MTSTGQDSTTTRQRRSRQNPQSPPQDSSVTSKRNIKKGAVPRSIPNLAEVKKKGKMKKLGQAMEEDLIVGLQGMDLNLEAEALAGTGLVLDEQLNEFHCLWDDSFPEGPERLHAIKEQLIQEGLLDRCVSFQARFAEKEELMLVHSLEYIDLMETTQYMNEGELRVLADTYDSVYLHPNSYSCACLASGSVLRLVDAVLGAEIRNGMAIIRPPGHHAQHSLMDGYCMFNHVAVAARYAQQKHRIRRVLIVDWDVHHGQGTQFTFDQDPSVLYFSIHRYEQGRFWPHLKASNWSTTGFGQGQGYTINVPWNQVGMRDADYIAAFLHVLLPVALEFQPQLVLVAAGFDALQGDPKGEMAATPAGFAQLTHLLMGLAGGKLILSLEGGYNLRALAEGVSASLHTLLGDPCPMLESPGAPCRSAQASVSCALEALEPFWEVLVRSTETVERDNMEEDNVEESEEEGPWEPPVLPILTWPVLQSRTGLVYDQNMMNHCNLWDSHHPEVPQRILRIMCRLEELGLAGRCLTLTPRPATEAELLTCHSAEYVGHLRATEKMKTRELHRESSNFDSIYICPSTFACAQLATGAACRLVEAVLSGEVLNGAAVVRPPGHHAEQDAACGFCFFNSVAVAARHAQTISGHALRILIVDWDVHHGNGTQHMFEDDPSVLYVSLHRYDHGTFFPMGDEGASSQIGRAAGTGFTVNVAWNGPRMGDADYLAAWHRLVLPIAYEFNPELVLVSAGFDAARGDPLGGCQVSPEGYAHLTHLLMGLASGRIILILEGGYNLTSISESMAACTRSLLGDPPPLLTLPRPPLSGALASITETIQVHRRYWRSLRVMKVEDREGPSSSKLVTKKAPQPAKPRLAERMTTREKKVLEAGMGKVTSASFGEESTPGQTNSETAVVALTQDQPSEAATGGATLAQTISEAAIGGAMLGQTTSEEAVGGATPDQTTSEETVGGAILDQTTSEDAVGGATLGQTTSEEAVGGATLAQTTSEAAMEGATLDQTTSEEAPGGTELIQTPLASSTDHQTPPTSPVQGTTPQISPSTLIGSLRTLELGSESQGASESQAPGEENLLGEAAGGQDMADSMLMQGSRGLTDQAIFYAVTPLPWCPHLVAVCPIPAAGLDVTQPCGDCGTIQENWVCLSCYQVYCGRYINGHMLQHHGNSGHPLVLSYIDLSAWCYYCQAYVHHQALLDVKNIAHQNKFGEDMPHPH

Hepatitis C virus = experiment: Antiviral activity against HCV infected in human HuH7-luc/neo cells assessed as inhibition of viral replicon propagation incubated for 3 days by luciferase reporter gene assay; format: functional, organism-based, Hepacivirus hominis; conditions: 72 h
In short: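 Huh7-luc/neo cells carrying a full-length HCV replicon with a luciferase gene. Cells were reseeded without G418 and dosed at 30-40% monolayer (48 h) over a range of concentrations. Incubation was 72 h at 37 °C in 5% CO2. Cells were then PBS-washed and lysed, and luciferase chemiluminescence was read. EC50 is the mean and standard deviation of at least four independent experiments.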

[4] = target: T2, Protein deacetylase HDAC6 (Homo sapiens); experiment: Inhibition of HDAC6 in human HuH7-luc/neo cells assessed as ratio of alphaTubK40ac content to the content of unmodified alpha-tubulin at 3 uM incubated for 24 hrs by Western blot analysis relative to control; format: cell-based; in short: as §1
[5] = target: T1, Histone deacetylase 1/2/3 (Homo sapiens); experiment: Inhibition of HDAC1/2/3 in human HuH7-luc/neo cells assessed as ratio of H3K9/14ac content to the content of unmodified histone H3 at 3 uM incubated for 24 hrs by Western blot analysis relative to control; format: cell-based; in short: as §1
[6] = target: T3, Histone deacetylase 8 (Homo sapiens) (UniProt Q9BY41); experiment: Inhibition of HDAC8 in human HuH7-luc/neo cells assessed as ratio of SMC3K105/106ac content to the content of unmodified SMC3 at 3 uM incubated for 24 hrs by Western blot analysis relative to control; format: cell-based; in short: as §1
T3 sequence (whole entry): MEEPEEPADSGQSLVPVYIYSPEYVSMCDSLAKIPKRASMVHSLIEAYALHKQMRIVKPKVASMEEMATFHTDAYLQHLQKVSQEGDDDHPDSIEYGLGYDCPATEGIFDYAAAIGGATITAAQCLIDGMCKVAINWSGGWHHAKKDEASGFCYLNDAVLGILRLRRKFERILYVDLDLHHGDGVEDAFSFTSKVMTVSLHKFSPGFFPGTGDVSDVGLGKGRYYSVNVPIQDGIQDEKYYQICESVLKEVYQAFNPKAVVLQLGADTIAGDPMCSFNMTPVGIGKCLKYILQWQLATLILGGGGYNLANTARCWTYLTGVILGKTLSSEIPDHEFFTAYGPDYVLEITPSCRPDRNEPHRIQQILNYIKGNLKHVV

[7] = Therapeutic index, ratio of CC50 for human HuH7 cells to EC50 for HCV infected in human HuH7-luc/neo cells; format: toxicity, cell-based; conditions: HuH7 cells (CC50) and HCV-infected HuH7-luc/neo cells (EC50)
[8] = target: T2, Protein deacetylase HDAC6 (Homo sapiens); experiment: Inhibition of HDAC6 in human HuH7-luc/neo cells assessed as ratio of alphaTubK40ac content to the content of unmodified alpha-tubulin at 0.3 uM incubated for 24 hrs by Western blot analysis relative to control; format: cell-based; in short: as §1
[9] = target: T1, Histone deacetylase 1/2/3 (Homo sapiens); experiment: Inhibition of HDAC1/2/3 in human HuH7-luc/neo cells assessed as ratio of H3K9/14ac content to the content of unmodified histone H3 at 1 uM incubated for 24 hrs by Western blot analysis relative to control; format: cell-based; in short: as §1
[10] = target: T3, Histone deacetylase 8 (Homo sapiens); experiment: Inhibition of HDAC8 in human HuH7-luc/neo cells assessed as ratio of SMC3K105/106ac content to the content of unmodified SMC3 at 10 uM incubated for 24 hrs by Western blot analysis relative to control; format: cell-based; in short: as §1
[11] = target: T3, Histone deacetylase 8 (Homo sapiens); experiment: Inhibition of HDAC8 in human HuH7-luc/neo cells assessed as ratio of SMC3K105/106ac content to the content of unmodified SMC3 at 0.1 uM incubated for 24 hrs by Western blot analysis relative to control; format: cell-based; in short: as §1
[12] = target: T3, Histone deacetylase 8 (Homo sapiens); experiment: Inhibition of HDAC8 in human HuH7-luc/neo cells assessed as ratio of SMC3K105/106ac content to the content of unmodified SMC3 at 1 uM incubated for 24 hrs by Western blot analysis relative to control; format: cell-based; in short: as §1
[13] = target: T3, Histone deacetylase 8 (Homo sapiens); experiment: Inhibition of HDAC8 in human HuH7-luc/neo cells assessed as ratio of SMC3K105/106ac content to the content of unmodified SMC3 at 0.3 uM incubated for 24 hrs by Western blot analysis relative to control; format: cell-based; in short: as §1

fold change (FC) [1]	fold change (FC) [3]	EC50 (Hepatitis C virus) [nM]	fold change (FC) [4]	fold change (FC) [5]	fold change (FC) [6]	fold change (FC) [8]	fold change (FC) [9]	fold change (FC) [10]	fold change (FC) [11]	fold change (FC) [12]	fold change (FC) [13]	Compound	CC50 at 72 h [2] [µM]	selectivity ratio [7]
4.3	0.5	130	2.55	9.6	0.52	0.52	9	0.41				O=C(/C=C/c1ccc(OCCc2ccccc2)cc1)NO	16	120
	0.75	1100	1.45	1.56			1.16					COc1ccccc1/C=C/C(=O)NO	30	27
4.04	3.73	63	6.35	15.4	0.84	0.86	11.2	1.13				O=C(/C=C/c1ccc(OCCOc2ccccc2)cc1)NO	5.7	91
	4.92	42	8.86	4.83	0.93	1.63	4.23	0.67				O=C(/C=C/c1ccc(OCc2ccccc2)cc1)NO	9.9	240
	3.33	110	7.72	20.2	0.89		7.5	1.44				O=C(/C=C/c1cccc(OCCOc2ccccc2)c1)NO	6	55
1.53	2.22	54	2.58	2.58	0.83	2.09	1.69	0.73				O=C(/C=C/c1ccc(Oc2ccccc2)cc1)NO	20	370
	0.64	320	0.8	4.34	3.17		2.39	3.78	1.84	1.98	2.03	O=C(/C=C/c1ccccc1OCCc1ccccc1)NO	83	260
	0.5	370	0.69	1.94	3.18		1.47	2.87	1.58	2.14	2.07	O=C(/C=C/c1ccccc1OCCOc1ccccc1)NO	45	120
	2.13	570	3.3	1.69			1.45					COc1cccc(/C=C/C(=O)NO)c1	17	30
0.62	0.74	400	1.01	1.46	2.66		0.9	3.14	1.7	2.15	2.03	O=C(/C=C/c1ccccc1Oc1ccccc1)NO	66	165
	2.46	250	1.99	1.48	2.16		0.95	3.14	1.51	1.61	1.19	O=C(/C=C/c1ccccc1OCc1ccccc1)NO	31	120
	7.34	180	10.6	14.1	0.82		8.42	0.83				O=C(/C=C/c1cccc(OCc2ccccc2)c1)NO	6.6	37
1.27	2.58	400	3.79	1.9	0.54	1.54	1.75	1.02				O=C(/C=C/c1cccc(Oc2ccccc2)c1)NO	20	50
	3.57	560	5.1	1.85		0.55	1.35					COc1ccc(/C=C/C(=O)NO)cc1	15	27
	3.53	300	4.34	11.2	0.7		8.55	0.58				O=C(/C=C/c1cccc(OCCc2ccccc2)c1)NO	12	41
